Legend:
Rattus norvegicus [1] = test: Distribution of tissue Radioactivity following Intravenous injection into castrated male rat blood at 2 hours time; assay type: ADME, organism-based; conditions: in vivo
In short: (§1)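 Male Sprague–Dawley rats, about 250 g, were castrated and injected the next day via the tail vein with 5.4 μCi (2.4 pmol) of 125I tracer in ethanol/saline (1:4). There were 5–6 rats per group. At 0.5, 1, 2 or 4 h, rats were ether-anesthetized and killed by exsanguination. Tissues were dissected, weighed and counted, giving % injected dose/g and prostate/blood ratios.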

Rattus norvegicus [2] = test: Distribution of tissue Radioactivity following Intravenous injection into castrated male rat lung at 4 hours time; assay type: ADME, organism-based; conditions: in vivo; in short: as §1
Rattus norvegicus [3] = test: Distribution of tissue Radioactivity following Intravenous injection into castrated male rat prostate/blood at 4 hours time; assay type: ADME, organism-based; conditions: in vivo; in short: as §1
Rattus norvegicus [4] = test: Distribution of tissue Radioactivity following Intravenous injection into castrated male rat fat at 4 hours time; assay type: ADME, organism-based, Adipose tissue; conditions: in vivo; in short: as §1
Rattus norvegicus [5] = test: Distribution of tissue Radioactivity following Intravenous injection into castrated male rat blood at 4 hours time; assay type: ADME, organism-based; conditions: in vivo; in short: as §1
Rattus norvegicus [6] = test: Distribution of tissue Radioactivity following Intravenous injection into castrated male rat fat at 0.5 hours time; assay type: ADME, organism-based, Adipose tissue; conditions: in vivo; in short: as §1
Rattus norvegicus [7] = test: Distribution of tissue Radioactivity following subcutaneous injection of […] of 5-alpha-DHT 15 min before the administration of the [125I]- tracer castrated male rat lung at 1 hour time; assay type: ADME, organism-based; conditions: in vivo, sc
In short: (§2)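 Castrated male Sprague–Dawley rats, about 250 g, received 5α-DHT subcutaneously in propylene glycol/saline (3:2) 15 min before a tail-vein 125I tracer (5.4 μCi, 2.4 pmol, in ethanol/saline 1:4). There were 5–6 rats per group. At 1 h, rats were ether-anesthetized and exsanguinated. Tissues were weighed and counted as % injected dose/g, plus the prostate/blood ratio.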

Rattus norvegicus [8] = test: Distribution of tissue Radioactivity following subcutaneous injection of […] of 5-alpha-DHT 15 min before the administration of the [125I]- tracer castrated male rat liver at 1 hour time; assay type: ADME, organism-based; conditions: in vivo, sc; in short: as §2
Rattus norvegicus [9] = test: Distribution of tissue Radioactivity following Intravenous injection into castrated male rat prostate at 2 hours time; assay type: ADME, organism-based, Prostate gland; conditions: in vivo; in short: as §1
Rattus norvegicus [10] = test: Distribution of tissue Radioactivity following Intravenous injection into castrated male rat prostate/blood at 1 hours time; assay type: ADME, organism-based; conditions: other tissue; in short: as §1
Rattus norvegicus [11] = test: Distribution of tissue Radioactivity following Intravenous injection into castrated male rat spleen at 1 hour time; assay type: ADME, organism-based; conditions: in vivo; in short: as §1
Rattus norvegicus [12] = test: Distribution of tissue Radioactivity following Intravenous injection into castrated male rat prostate/blood at 0.5 hours time; assay type: ADME, organism-based; conditions: in vivo; in short: as §1
Rattus norvegicus [13] = test: Distribution of tissue Radioactivity following Intravenous injection into castrated male rat thyroid at 4 hours time; assay type: ADME, organism-based, Thyroid gland; conditions: in vivo; in short: as §1
Rattus norvegicus [14] = test: Distribution of tissue Radioactivity following Intravenous injection into castrated male rat lung at 0.5 hours time; assay type: ADME, organism-based; conditions: in vivo; in short: as §1
Rattus norvegicus [15] = test: Distribution of tissue Radioactivity following subcutaneous injection of […] of 5-alpha-DHT 15 min before the administration of the [125I]- tracer castrated male rat kidney at 1 hour time; assay type: ADME, organism-based; conditions: in vivo, sc; in short: as §2
Rattus norvegicus [16] = test: Distribution of tissue Radioactivity following subcutaneous injection of […] of 5-alpha-DHT 15 min before the administration of the [125I]- tracer castrated male rat blood at 1 hour time; assay type: ADME, organism-based; conditions: in vivo, sc; in short: as §2
Rattus norvegicus [17] = test: Distribution of tissue Radioactivity following Intravenous injection into castrated male rat spleen at 0.5 hours time; assay type: ADME, organism-based; conditions: in vivo; in short: as §1
Rattus norvegicus [18] = test: Distribution of tissue Radioactivity following subcutaneous injection of […] of 5-alpha-DHT 15 min before the administration of the [125I]- tracer castrated male rat spleen at 1 hour time; assay type: ADME, organism-based; conditions: in vivo, sc; in short: as §2
Rattus norvegicus [19] = test: Distribution of tissue Radioactivity following Intravenous injection into castrated male rat thyroid at 1 hour time; assay type: ADME, organism-based, Thyroid gland; conditions: in vivo; in short: as §1
Rattus norvegicus [20] = test: Distribution of tissue Radioactivity following Intravenous injection into castrated male rat lung at 2 hours time; assay type: ADME, organism-based; conditions: in vivo; in short: as §1
Rattus norvegicus [21] = test: Distribution of tissue Radioactivity following Intravenous injection into castrated male rat fat at 1 hour time; assay type: ADME, organism-based, Adipose tissue; conditions: in vivo; in short: as §1
Rattus norvegicus [22] = test: Distribution of tissue Radioactivity following Intravenous injection into castrated male rat liver at 4 hours time; assay type: ADME, organism-based; conditions: in vivo; in short: as §1
Rattus norvegicus [23] = test: Distribution of tissue Radioactivity following Intravenous injection into castrated male rat kidney at 4 hours time; assay type: ADME, organism-based; conditions: in vivo; in short: as §1
Rattus norvegicus [24] = test: Distribution of tissue Radioactivity following Intravenous injection into castrated male rat liver at 2 hours time; assay type: ADME, organism-based; conditions: in vivo; in short: as §1
Rattus norvegicus [25] = test: Distribution of tissue Radioactivity following Intravenous injection into castrated male rat blood at 0.5 hours time; assay type: ADME, organism-based; conditions: in vivo; in short: as §1

## C[C@]12CCC(=O)CC1C[C@@H](I)[C@@H]1[C@@H]2CC[C@@]2(C)[C@H]1CC[C@]2(C)O (stereo not given in full)
Rattus norvegicus [1]
  Biodistribution: 0.31%
Rattus norvegicus [2]
  Dose/g: 0.28%
Rattus norvegicus [3]
  Dose/g: 1.19%
Rattus norvegicus [4]
  Biodistribution: 0.17%
Rattus norvegicus [5]
  Dose/g: 0.37%
Rattus norvegicus [6]
  Biodistribution: 0.2%
Rattus norvegicus [7]
  Dose/g: 0.28%
Rattus norvegicus [8]
  Dose/g: 0.36%
Rattus norvegicus [9]
  Dose/g: 0.44%
Rattus norvegicus [10]
  Biodistribution: 1.17%
Rattus norvegicus [11]
  Biodistribution: 0.16%
Rattus norvegicus [12]
  Dose/g: 0.7%
Rattus norvegicus [13]
  Biodistribution: 9.7%
Rattus norvegicus [14]
  Dose/g: 0.22%
Rattus norvegicus [15]
  Biodistribution: 0.3%
Rattus norvegicus [16]
  Dose/g: 0.35%
Rattus norvegicus [17]
  Dose/g: 0.13%
Rattus norvegicus [18]
  Dose/g: 0.18%
Rattus norvegicus [19]
  Dose/g: 4.07%
Rattus norvegicus [20]
  Biodistribution: 0.24%
Rattus norvegicus [21]
  Dose/g: 0.25%
Rattus norvegicus [22]
  Dose/g: 0.24%
Rattus norvegicus [23]
  Biodistribution: 0.23%
Rattus norvegicus [24]
  Biodistribution: 0.23%
Rattus norvegicus [25]
  Dose/g: 0.3%
